Efflux pump mplx – inhibitors of Candida efflux pumps in yeast, primary screen, S. cerevisiae, Nile Red, multiplex | 330,000 tested, 0.44% active | S. cerevisiae Candida pump triplex | inhibition, % at 10 µM;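 active = plate passing quality check with inhibition over a set limit, or well fluorescence over plate mean plus 4 SD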;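 also: Nile Red retained in pooled yeast measured as flow cytometry median fluorescence; higher means more Nile Red kept so more efflux inhibition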
Neddylation inh – inhibitors of cullin neddylation, primary screen, biochemical, TR-FRET, uHTS, NAE and Ubc12. NEDD8-conjugating enzyme Ubc12 (Homo sapiens) + NEDD8-activating enzyme E1 regulatory …. inhibition, % at 25 µM. 360,000 tested, 0.58% active. AID 651699, 2012; in the data active = inhibition above about 36%
Target sequence (P61081 whole entry, looked up): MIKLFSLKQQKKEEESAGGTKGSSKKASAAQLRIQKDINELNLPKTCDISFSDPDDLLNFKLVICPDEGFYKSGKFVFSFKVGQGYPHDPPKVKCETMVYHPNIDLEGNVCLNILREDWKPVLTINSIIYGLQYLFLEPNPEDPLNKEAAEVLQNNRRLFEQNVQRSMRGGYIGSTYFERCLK
Target sequence (Q13564 whole entry, looked up): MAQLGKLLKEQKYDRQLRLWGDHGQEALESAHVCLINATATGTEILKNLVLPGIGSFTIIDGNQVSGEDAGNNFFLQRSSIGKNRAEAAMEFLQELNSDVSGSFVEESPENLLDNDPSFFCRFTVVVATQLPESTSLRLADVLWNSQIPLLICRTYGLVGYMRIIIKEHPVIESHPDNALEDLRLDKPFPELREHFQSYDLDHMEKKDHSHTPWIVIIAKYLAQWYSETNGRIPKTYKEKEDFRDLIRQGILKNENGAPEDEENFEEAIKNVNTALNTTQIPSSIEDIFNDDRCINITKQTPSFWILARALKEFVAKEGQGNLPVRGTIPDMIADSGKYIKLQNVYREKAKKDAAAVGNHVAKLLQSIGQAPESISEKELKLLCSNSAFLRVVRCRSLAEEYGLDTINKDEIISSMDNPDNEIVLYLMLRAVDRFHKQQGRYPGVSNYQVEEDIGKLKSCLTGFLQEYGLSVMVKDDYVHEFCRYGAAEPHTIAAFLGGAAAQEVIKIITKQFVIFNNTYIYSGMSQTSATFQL
DSG3 Ab inh – inhibitors of pemphigus antibody binding to DSG3, primary screen, biochemical, bead-based, flow cytometry, scFv-GFP; 310,000 tested, 0.48% active; binding (percent of control), % at 10 µM; AID 588358, 2011; DSG3-coupled beads, scFv-anti-DSG3-GFP binding; stronger effect = lower value; Desmoglein-3 (Homo sapiens), P32926;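 active = binding more than 3 SD below its plate's average and above zero; inconclusive = below that plate limit but binding exactly zero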;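 also: hits lower antibody fragment binding to DSG3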
Arr AP2 block – inhibitors of beta-arrestin/AP2 binding, primary screen, biochemical, GPCR trafficking, flow cytometry; beta-arrestin 1 C-terminal peptide binding to AP2 beta2-adaptin appendage (human); FITC-arrestin peptide / GST-AP2 beads; AP2 beta2 appendage carries R879A mutation; 340,000 tested, 0.31% active; inhibition, % at 10 µM;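 active = inhibition above a set limit, near 3 SD of compounds lacking own fluorescence, cut at about 54% in these data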
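System: GST-AP2 R879A glutathione beads | Also added: FITC-arrestin peptide, 50 nM | Times: 12 min plus 1 h, RT | Signal: Bead flow cytometry, FITC channel | Buffer or medium: PBS with 0.05% Tween 20 and 0.1% BSA | Read-out basis: Percent drop in bead-associated FITC signal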
Cmpd fluor yeast – counter-screen for efflux pump inhibitors: compound fluorescence | fluorescence ratio to DMSO, % at 10 µM | shares compounds with Efflux pump mplx | 1,700 tested, 4% active | S. cerevisiae AD/pABC3, flow cytometry;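 active = fluorescence ratio to DMSO above its plate's cutoff, the plate mean ratio plus 5 SD, cut at about 210% in these data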;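 also: unstained yeast with no Nile Red so the signal is compound autofluorescence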
Mdr1 pump inh – inhibitors of Candida albicans Mdr1 efflux, confirmation, flow cytometry, singleplex, Cherry Pick1 set; 1,700 tested, 1% active; shares compounds with Efflux pump mplx; inhibition, % at 10 µM; S. cerevisiae AD/CaMDR1, Nile Red efflux; in the data active = inhibition above about 26%;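 also: higher means more Nile Red retained so more efflux inhibition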
CaCdr2 efflux inh – inhibitors of Candida albicans Cdr2 efflux pump, confirmation, S. cerevisiae AD/CaCDR2, flow cytometry, cherry pick 1, singleplex | shares compounds with Efflux pump mplx | Nile Red retention | Nile Red retention ratio vs DMSO, % at 10 µM | 1,700 tested, 4% active | AID 588520, 2011; in the data active = Nile Red retention ratio vs DMSO above about 190%;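 also: higher ratio means more blocking of Cdr2 efflux of the dye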
Cdr1 pump inh – inhibitors of Candida albicans Cdr1 efflux pump, confirmation, S. cerevisiae AD/CaCDR1, flow cytometry, cherry pick 1, singleplex; shares compounds with Efflux pump mplx; inhibition, % at 10 µM; AID 588522, 2011; Nile Red efflux; 1,700 tested, 1% active;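 active = inhibition above the screen-wide mean plus twice its standard deviation, cut at about 32% in these data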
Each line names hits and unclear results; the compound was inactive in the other large screens (follow-up assays come after a bar, where shown). Only some compounds are listed: those with a hit (about 1.7% of all), similar ones and a draw of the others.

CN1CCN(c2ccccc2NC(=O)c2ccc([N+](=O)[O-])o2)CC1	none
OC(c1ccccc1)C(O)C(c1ccccc1)N1CCCCC1 (centres undefined)	none (no result: Efflux pump mplx)
COc1ccc(CCNC(=O)C2=CCN(S(=O)(=O)c3ccc(F)cc3)CC2)cc1OC	Efflux pump mplx 0.4 | Cmpd fluor yeast inactive | Mdr1 pump inh inactive | CaCdr2 efflux inh inactive | Cdr1 pump inh inactive
O=C(Nc1ccccc1)c1ccc(S(=O)(=O)N2CCCC2)cc1	none
CC1(C(=O)NCC2CCCO2)Oc2cccnc2NC1=O (centres undefined)	none
O=C(NCCO)/C(=C\c1ccc(Br)cc1)NC(=O)c1cccs1	Efflux pump mplx 7.5 | Cmpd fluor yeast inactive | Mdr1 pump inh inactive | CaCdr2 efflux inh inactive | Cdr1 pump inh inactive
CN(C)c1ccc(/C=C/c2cc[n+](C)cc2)cc1	Efflux pump mplx 129.5 | Cmpd fluor yeast active | Mdr1 pump inh active | CaCdr2 efflux inh 488.4 | Cdr1 pump inh active
CCCCc1ccc(-c2csc(/C(C#N)=C\c3ccco3)n2)cc1	Efflux pump mplx 0.6 | Cmpd fluor yeast inactive | Mdr1 pump inh inactive | CaCdr2 efflux inh inactive | Cdr1 pump inh inactive
CCOC(=O)c1ccccc1NC(=O)C1CC(=O)N(C(C)(C)C)C1 (centres undefined)	none
COc1cccc(NC(=O)c2nn(C)c3c2CS(=O)(=O)c2ccccc2-3)c1	none
CCc1ccc(-c2cc3c(=O)n(CC(=O)NCCN4CCCCC4C)nc(C)n3n2)cc1 (centres undefined)	Efflux pump mplx 1.0 | Cmpd fluor yeast inactive | Mdr1 pump inh inactive | CaCdr2 efflux inh inactive | Cdr1 pump inh inactive
S=C(NCc1ccco1)Nc1ccc(Cl)c(Cl)c1	none
COc1cccc2sc(Nc3nnc(-c4cccs4)o3)nc12	Efflux pump mplx 0.7 (not shown: Neddylation inh) | Cmpd fluor yeast inactive | Mdr1 pump inh inactive | CaCdr2 efflux inh inactive | Cdr1 pump inh inactive
CC(CN(C)Cc1ccccc1)OC(=O)c1cccc(F)c1 (centres undefined)	none
COc1ccc2cc3cc(C(=O)N4CCN(Cc5ccc6c(c5)OCO6)CC4)oc3nc2c1	Efflux pump mplx 0.6 (not shown: Neddylation inh) | Cmpd fluor yeast inactive | Mdr1 pump inh inactive | CaCdr2 efflux inh inactive | Cdr1 pump inh inactive
O=C(O)CCN1C(=O)/C(=C\c2ccc(-c3nc4ccccc4s3)o2)SC1=S	Efflux pump mplx 0.9 | Cmpd fluor yeast inactive | Mdr1 pump inh inactive | CaCdr2 efflux inh active | Cdr1 pump inh 56
O=C(NC(Cc1ccccc1)C(=O)O)c1ccc(S(=O)(=O)N2CCCCC2)cc1 (centres undefined)	Efflux pump mplx 6.7 | Cmpd fluor yeast inactive | Mdr1 pump inh inactive | CaCdr2 efflux inh inactive | Cdr1 pump inh inactive
C/C(=N\NC(=O)c1nnn(-c2nonc2N)c1COc1ccc(F)cc1)c1ccc(Cl)cc1	none (no result: DSG3 Ab inh) | Cmpd fluor yeast inactive | Mdr1 pump inh inactive | CaCdr2 efflux inh inactive | Cdr1 pump inh inactive
NC1=NC[C@H](Cc2ccccc2)N1CC1CCCCC1	none
CCCCSCCCNC(=S)Nc1ccccc1C	none (no result: DSG3 Ab inh)
O=C(Cc1ccc(NC2=NC3CS(=O)(=O)CC3S2)cc1)NCc1ccccc1 (centres undefined)	none
COc1ccc(C(=O)CC(=O)C(=O)Nc2ccc(Cl)cc2)cc1	Efflux pump mplx 1.4 | Cmpd fluor yeast inactive | Mdr1 pump inh inactive | CaCdr2 efflux inh inactive | Cdr1 pump inh inactive
NC(=O)C1CCN(CC(=O)Nc2cccnc2Cl)CC1	none
CCOC(=O)C1=C(COC(=O)c2ccccc2OC)NC(=O)NC1C (centres undefined)	none (no result: Efflux pump mplx)
CC(C)Cn1c(SCC#N)nc2ccccc2c1=O	none
COc1cc(OC)cc(-c2sc3ccc(OC)cc3c2-c2ccc(OCCN3CCCCC3)cc2)c1	Efflux pump mplx active | Cmpd fluor yeast inactive | Mdr1 pump inh 70 | Cdr1 pump inh 103
O=C(NCc1cccnc1)c1ccc(-c2cc(Cl)ccc2Cl)o1	none
C=CCn1c(SCC#N)nc2ccccc2c1=O	Efflux pump mplx 0.6 | Cmpd fluor yeast inactive | Mdr1 pump inh inactive | CaCdr2 efflux inh inactive | Cdr1 pump inh inactive
COc1ccc(N2CCN(S(=O)(=O)CCNC(=O)COc3ccccc3)CC2)cc1	none
CCN(CC)c1ccc(/C=c2/sc3nnc(-c4ccccc4C)n3c2=O)cc1	Efflux pump mplx 0.6 | Cmpd fluor yeast 215 | Mdr1 pump inh inactive | CaCdr2 efflux inh inactive | Cdr1 pump inh inactive
Cc1c(C(=O)NC2=NCCS2)cccc1[N+](=O)[O-]	none
CCOC(=O)c1ccc(NC(=S)NCCc2ccc(OC)c(OC)c2)cc1	none (no result: DSG3 Ab inh)
CCN(CCn1cccn1)C(=O)CCc1nnc(CCCc2ccccc2)o1	none
COc1ccc(CC(=O)Nc2c3c(nn2-c2cccc(Cl)c2)CS(=O)(=O)C3)cc1	none
COc1cc(C)nc(N2CCC(C(=O)NCC3CCCO3)CC2)n1 (centres undefined)	none
CNC(=O)c1csc(-c2ccc(C)cc2)n1	none
CCOc1ccc(S(=O)(=O)N2CCCCCC2)cc1	Efflux pump mplx 9.8 | Cmpd fluor yeast inactive | Mdr1 pump inh inactive | CaCdr2 efflux inh inactive | Cdr1 pump inh inactive
Cc1c(NC(=O)c2ncn[nH]2)cccc1-c1nc2ccccc2s1	Efflux pump mplx 6.2 | Cmpd fluor yeast inactive | Mdr1 pump inh inactive | CaCdr2 efflux inh inactive | Cdr1 pump inh inactive

Screening data as filed in PubChem.
